About 660 (0.35%) of roughly 190,000 compounds were called active. Only a selection was taken, and actives are over-represented in it overall. Unmarked numbers belong to inactive results.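 The calls were made as follows: active = activation factor of 2 or more at 20 µM; inactive = the rest.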

For this assay, the target named is Mannose-6-phosphate isomerase (Homo sapiens) (UniProt P34949). Put plainly: MPI activation at elevated mannose 6-phosphate – biochemical, fluorescence intensity, near-saturating mannose 6-phosphate, primary screen (AID 1216). The following applies: coupled PMI enzyme assay, resazurin fluorescence, 20 min; at 20 µM; hits give high values; 1 = untreated enzyme, 0 = substrate-free blank. The method, boiled down: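 Test system – human PMI in coupled enzyme assay · Timing – 20 min incubation at room temperature · Detection – Diaphorase-driven resazurin-to-resorufin fluorescence, excitation 544, emission 590 nm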
Chain of Mannose-6-phosphate isomerase (Homo sapiens) (P34949 whole entry, looked up): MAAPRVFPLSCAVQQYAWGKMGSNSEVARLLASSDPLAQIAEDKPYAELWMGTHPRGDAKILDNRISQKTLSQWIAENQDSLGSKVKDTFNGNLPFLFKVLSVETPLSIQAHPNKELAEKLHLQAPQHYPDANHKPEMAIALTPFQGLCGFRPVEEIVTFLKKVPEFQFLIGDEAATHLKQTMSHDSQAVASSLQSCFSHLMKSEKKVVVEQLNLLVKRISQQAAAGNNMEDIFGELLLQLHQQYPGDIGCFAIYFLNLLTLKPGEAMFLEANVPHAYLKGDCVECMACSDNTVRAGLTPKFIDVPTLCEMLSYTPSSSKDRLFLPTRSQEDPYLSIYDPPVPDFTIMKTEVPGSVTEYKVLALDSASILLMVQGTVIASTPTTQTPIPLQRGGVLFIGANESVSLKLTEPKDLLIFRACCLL
(Resazurin is reduced to fluorescent resorufin, in cell work by metabolically active cells.)
As to `CC(CC(=O)Nc1ccccc1)n1ccnc1` (stereo unspecified), the activation factor is 1. Regarding `CCC(CC)C(=O)Nc1ccc(S(=O)(=O)Nc2nccs2)cc1`, the activation factor is 0.9. The figure for `Cc1ccc2nc(NCCCNC(=O)c3cnccn3)c(C#N)cc2c1` is 0.9. Under `COc1ccc(NC(=O)C(C)SCc2ccccc2)cc1` (stereo unspecified) stands 1; under `Cc1cc(OCCCN2CCN(Cc3ccccc3)CC2)ccc1[N+](=O)[O-]`, 1; under `Cc1scc(C(=O)NNC(=S)NCc2ccccc2)c1C`, 1.1. The figure for `O=S(=O)(Nc1cc(S(=O)(=O)N2CCOCC2)ccc1N1CCCC1)c1cccs1` is 1.1; for `COc1ccc(Br)cc1/C=N/n1c(C)nnc1C` it is 1.

For the molecule `O=C(NN=C1CCC(=NNC(=O)c2cccnc2)CC1)c1cccnc1`, the activation factor is 2 (active). The figure for `CCOC(=O)C1=C(C)NC(=O)NC1c1ccccc1` (stereo unspecified) is 1; for `CCOC(=O)C1=C(C)NC(C)=C(C(=O)OCC)C1c1ccccn1` it is 1.

`CCOc1ccc(C2c3[nH]c4ccccc4c3CCN2Cc2cn(CC)nc2C)cc1` (stereo unspecified): the activation factor was 0.8. As to `O=C(c1cn(-c2ccccc2)nc1-c1cc2ccccc2oc1=O)N1CCOCC1`, the activation factor is 1. The figure for `O=C(Nc1ccc(NC(=O)c2ccco2)c(Cl)c1)c1cccc([N+](=O)[O-])c1` is 1; for `Cc1ccnc(NC(=O)CCC(=O)N(CC(=O)NCCc2ccccc2)Cc2cccs2)c1` it is 1. `CCCCN=C1C([N+](=O)[O-])=CC=C2C1=NC1(CCCCC1)N2O`: the activation factor is 0.5. In the case of `COC(=O)C(=Nc1ccccc1)/C(C(=O)C(=O)N(C)c1ccccc1)=C(\O)c1ccc(Cl)cc1`, the activation factor was 0.8.

Take `CCOC(=O)N1CCN(C(=O)Cn2cnc3ccccc3c2=O)CC1`: the activation factor is 1. Under `COC(=O)c1sc(=S)n(-c2ccccc2)c1N` stands 0.9. Take `CC(C)C(=O)Nc1ccc2oc(=O)ccc2c1`: the activation factor was 1. Turning to `O=C(OCc1ccc([N+](=O)[O-])cc1)c1ccccn1`, the activation factor is 0.9. Turning to `COc1ccc(-c2c3c(=O)n(C)c(=O)n(C)c3cn2-c2cccc(OC)c2)cc1`, the activation factor is 1.2.

In the case of `C=CCn1c(C)cc(C2=NNC(=NCC)SC2)c1C`, the activation factor was 1.1. For `COc1ccc(NC(=O)COc2ccc(C(=O)OCC(=O)N(C)C3CCS(=O)(=O)C3)cc2OC)cc1` (stereo unspecified), the activation factor was 1.1.

On to `C/C=C/C=C/C(=O)OCC(=O)Nc1ccc(Cl)cc1`, for which the activation factor was 1. Under `Cc1ccc(OCc2n[nH]c(=S)n2-c2ccc(C)cc2)cc1` stands 0.8; under `COc1ccc(/C=C/C(=O)c2cc(Br)ccc(=O)c2O)cc1`, 2.1 (active); under `Cc1ccc(Cl)cc1NC(=O)c1ccccn1`, 1.

Turning to `CCOC(=O)N1CCC(=NNC(N)=O)CC1`, the activation factor is 1.

On to `O=C(CN1CCN(CC(=O)Nc2ccc3c(c2)OCO3)CC1)Nc1ccc(F)cc1`, for which the activation factor was 1.

Consider `COC(=O)c1nc(NC(=O)c2ccc(F)cc2)n[nH]1`, for which the activation factor is 1. Under `O=C(NCc1ccccc1Cl)C1CCC(CNc2c(N3CCCCC3)c(=O)c2=O)CC1` (stereo unspecified) stands 1; under `OCC1(Cc2ccccc2C(F)(F)F)CCN(Cc2cccc3cnccc23)CC1`, 0.9. The figure for `COc1ccc(OC)c(NC(=O)CN(Cc2ccc(Cl)cc2)S(C)(=O)=O)c1` is 0.8; for `Cc1nccn1CCC1CCCCN1C(=O)CCc1nnc(-c2ccsc2)o1` (stereo unspecified) it is 0.9.

On to `O=C(NCc1ccccc1Cl)C1CCCO1` (stereo unspecified), for which the activation factor is 1. In the case of `Cc1nn(-c2ccc([N+](=O)[O-])cc2)c(N)c1-c1ccccc1`, the activation factor is 1. Under `COc1ccc(C2CC(c3cccs3)=NN2C(=O)CSc2nnc(N)s2)cc1OC` (stereo unspecified) stands 1; under `Nc1ncc(-c2cc3ccccc3oc2=O)s1`, 0.8; under `CC1(C)OC(=O)C(=CSc2ccc(C(C)(C)C)cc2)C(=O)O1`, 1.1.

Consider `CCOc1cc(N2CCOCC2)c(OCC)cc1NC(=O)c1ccc(C)s1`, for which the activation factor is 0.7. Regarding `O=C(CC1C(=O)NCCN1CC(c1ccccc1)c1ccccc1)NCCc1cn[nH]c1` (stereo unspecified), the activation factor was 0.8. Under `COc1ccc(C2CC(c3cccs3)=NN2c2nc(C)c(C(C)=O)s2)cc1OC` (stereo unspecified) stands 2 (active). The figure for `NS(=O)(=O)c1cccc(NC(=O)CN2CCCc3ccccc32)c1` is 1.1; for `Cc1ccc(CNC(=O)COc2ccc3c(c2)CCC3)cc1` it is 1. Under `COc1ccccc1CC(=O)Nc1ccc(F)cc1F` stands 1; under `CC(C)(C)C(=O)CSc1nc2ccccc2o1`, 0.9. Turning to `O=C(COc1ccc(-c2ccccc2)cc1)NN=C1CCCC1`, the activation factor is 1. Under `COc1ccc(N/N=C2/CCCCC2=O)cc1` stands 2 (active); under `COc1ccc(Br)cc1/C=N/NC(=O)c1cccc(S(=O)(=O)N2CCOCC2)c1`, 1; under `Cn1cnnc1Sc1ccc(S(C)(=O)=O)cc1[N+](=O)[O-]`, 0.9.

In the case of `Cc1cc(C)c2nc(SCC(=O)N(C)C3CCS(=O)(=O)C3)cc(C)c2c1` (stereo unspecified), the activation factor was 2 (active).

In the case of `CCN(CC)CCN1C(=O)C(=O)/C(=C(/O)c2cnn(-c3ccccc3)c2C)C1c1cccs1` (stereo unspecified), the activation factor is 2 (active).

In the case of `C/C(=N\NC(=S)NCc1ccccc1)C1CCCCC1`, the activation factor was 1.2.

For `CCOC(=O)C1=C(C)NC(SC)=NC1c1ccccc1` (stereo unspecified), the activation factor is 2.7 (active). Under `COCCCNC(=S)NCCNc1nc2cc(C)c(C)cc2cc1C#N` stands 2.1 (active); under `COc1ccc(C2CC(c3cccs3)=NN2c2ccccc2)cc1` (stereo unspecified), 1.2; under `O=C(N/C(=C\c1ccc(F)cc1)C(=O)N1CCCCCC1)c1ccccc1`, 0.9.

Consider `O=C(CNC(=O)c1cc(=O)[nH]c2ccccc12)Nc1ccc(F)c(F)c1`, for which the activation factor was 0.9. Under `CO/N=C/c1cn(-c2ccc(Cl)cc2)nn1` stands 1. The figure for `CCc1cc2cc(OC)ccc2nc1SCC(=O)Nc1cc(OC)c(OC)cc1C(=O)O` is 0.8; for `COC(=O)c1[nH]c2cccc(C)c2c1NC(=O)CN1CCCc2ccccc21` it is 2.1 (active); for `CC1=C(C)CC(C(=O)NNC(=O)c2csc3c2CCC(C(C)(C)C)C3)C(C(=O)O)C1` (stereo unspecified) it is 1. As for `O=c1c2ccccc2c(-c2ccccc2)nn1Cc1ccccc1`, the activation factor was 1. The figure for `O=C(CCCn1c(=O)c2sccc2n(CC(=O)NCC2CCCO2)c1=O)NCc1ccco1` (stereo unspecified) is 0.9. In the case of `O=C(Nc1cccnc1)c1cc2cc(Br)ccc2oc1=O`, the activation factor was 1.1.
